Assay results reported in ChEMBL document CHEMBL4823286, “Synthesis and evaluation of novel 2,4-diaminopyrimidines bearing a sulfoxide moiety as anaplastic lymphoma kinase (ALK) inhibition agents” (Bioorg Med Chem Lett, 2021).

Assays:
[1] = test system: NCI-H2228; test: Antiproliferative activity against human NCI-H2228 cells assessed as inhibition of cell proliferation measured by CCK8 assay; format: functional, cell-based
Outline: (§1)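 Cell proliferation inhibition; IC50 given as mean ± SD of three independent experiments.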

[2] = test system: BaF3; test: Antiproliferative activity against mouse BaF3 cells overexpressing ALK assessed as inhibition of cell proliferation measured by CCK8 assay; format: functional, cell-based; outline: as §1

IC50 [1]: 82.9 nM
IC50 [2]: 32.3 nM
Compound: COc1cc(N2CCN(C)CC2)ccc1Nc1ncc(Cl)c(Nc2ccccc2[S+]([O-])C(C)C)n1 (configuration not stated)
